In the library only some 1.3% were active in any assay of this set; here they are far more common.
G6PDH CS: inhibits Leuconostoc G6PDH, flagging false hits in G6PDH-based assays | Purified L. mesenteroides G6PDH, diaphorase/resazurin coupled fluorescence, 45 min | inhibition, % at 5 µM | actives 0.12% (n = 200,000) | AID 1020; in the data active = inhibition above about 50%
Diaphorase inh: inhibits diaphorase or chemically oxidizes, flagging diaphorase assay artifacts | diaphorase resazurin-to-resorufin fluorescence, NADH, 16 min; bacterial (C. kluyveri) enzyme, not human | inhibition, % at 20 µM | actives 0.69% (n = 190,000) | AID 1217;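 active = primary screen inhibition at 20 µM above a set limit, cut at about 50% in these data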;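 also: plate controls were DMSO with full reaction for no effect and wells lacking NADH for full effect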
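Benchmarks: positive control wells lacking NADH, neutral wells with DMSO only. System: bacterial diaphorase enzyme (C. kluyveri). Input: 0.14 U/mL diaphorase, enzyme working solution. Detection: resorufin fluorescence, excitation 544 nm, emission 590 nm. Times: 16-min room-temperature incubation before reading.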
PfG6PD inh: PfG6PD (Plasmodium falciparum) enzyme inhibition; actives 0.78% (n = 350,000); inhibition, % at 20 µM; PfGluPho enzyme, NADPH resazurin-diaphorase fluorescence;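 active = inhibition reaching at least a set limit at 20 µM in the primary screen, cut at about 59% in these data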;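 also: 0% = DMSO wells with substrate and 100% = DMSO wells lacking glucose-6-phosphate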
Diaph act CS: counter-screen for diaphorase-based assays: diaphorase activators and chemical reducers. Diaphorase/resazurin coupled assay, resorufin fluorescence, 16 min; active compounds read high; 1 = vehicle wells, 0 = NADH-free wells. activation factor at 20 µM. actives 0.005% (n = 190,000). AID 1229;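 active = diaphorase activity raised at least twofold by the compound at 20 µM; inactive = activation factor below 2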
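Test system: Clostridium kluyveri diaphorase, purified enzyme. Buffer or medium: 50 mM HEPES pH 7.4 buffer plus MgCl2 and Tween 20. Also added: 0.114 mM NADH and 0.1 mM resazurin, final amounts. Dosing: compound 20 µM once, DMSO 1%. Schedule: 16 min enzyme reaction, ambient temperature. Detection: fluorescence of resorufin, 544 nm excitation, 590 nm emission.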
HKDC1 inh: inhibitors of human hexokinase HKDC1 | Q2TB90 | recombinant HKDC1, G6PDH/diaphorase resazurin coupled fluorescence | inhibition, % at 20 µM | actives 0.16% (n = 340,000) | AID 493160;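 active = inhibition above about 35% when tested at 20 µM, limit read from the data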;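 also: plate controls were DMSO wells with enzyme for no effect and DMSO wells lacking enzyme for full effect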
Target sequence (Q2TB90 whole entry, looked up): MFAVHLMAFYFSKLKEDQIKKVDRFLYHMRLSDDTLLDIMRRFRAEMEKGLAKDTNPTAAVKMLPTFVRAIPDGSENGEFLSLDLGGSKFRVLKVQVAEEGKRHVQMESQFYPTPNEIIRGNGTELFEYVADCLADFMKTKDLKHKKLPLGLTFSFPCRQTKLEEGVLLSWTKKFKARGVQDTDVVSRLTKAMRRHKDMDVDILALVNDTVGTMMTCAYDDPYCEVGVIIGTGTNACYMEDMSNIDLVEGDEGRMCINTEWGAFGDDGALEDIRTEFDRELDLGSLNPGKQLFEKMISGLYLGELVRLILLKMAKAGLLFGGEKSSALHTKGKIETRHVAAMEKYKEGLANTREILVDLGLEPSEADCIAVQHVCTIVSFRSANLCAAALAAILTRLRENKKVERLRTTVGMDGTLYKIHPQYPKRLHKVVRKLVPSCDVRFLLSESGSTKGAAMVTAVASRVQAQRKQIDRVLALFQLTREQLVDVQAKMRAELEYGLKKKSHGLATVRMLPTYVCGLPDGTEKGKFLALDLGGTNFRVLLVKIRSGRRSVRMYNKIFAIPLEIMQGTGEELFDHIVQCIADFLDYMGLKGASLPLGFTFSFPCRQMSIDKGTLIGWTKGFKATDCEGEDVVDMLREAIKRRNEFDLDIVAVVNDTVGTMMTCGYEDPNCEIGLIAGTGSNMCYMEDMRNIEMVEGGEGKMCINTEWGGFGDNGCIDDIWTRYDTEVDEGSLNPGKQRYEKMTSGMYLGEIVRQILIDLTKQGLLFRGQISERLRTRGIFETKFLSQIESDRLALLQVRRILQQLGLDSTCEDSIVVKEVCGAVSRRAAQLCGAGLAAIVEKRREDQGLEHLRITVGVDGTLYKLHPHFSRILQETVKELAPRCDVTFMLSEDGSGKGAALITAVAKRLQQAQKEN
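Assay system: in-house recombinant HK5 (HKDC1) enzyme. Input: HKDC1 at 5 µg/mL. Medium: Tris pH 8.0 buffer with MgCl2, Tween-20, BSA, BME. Dosing: single 20 µM dose. Schedule: 90 min reaction incubation at room temperature, dark. Signal: resazurin-to-resorufin fluorescence via G6PDH and diaphorase coupling, 525/613 nm. Controls: DMSO-enzyme wells negative, buffer-substituted wells positive.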
Tb hexokinase: blocks Trypanosoma brucei hexokinase 1 activity | recombinant TbHK1, G6PDH-coupled NADH A340 | inhibition, % at 10 µM | actives 0.11% (n = 220,000) | AID 1430;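 active = inhibition of 50% or more in the single-dose primary screen; inactive = inhibition below 50%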
PfGluPho conf: PfG6PD inhibition, single-dose confirmed. shares compounds with PfG6PD inh. recombinant PfGluPho, NADPH-diaphorase-resazurin fluorescence. inhibition, % at 20 µM. actives 34% (n = 2,400). AID 504753;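 active = inhibition of at least 50% at 20 µM in any single replicate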;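 also: 0% = DMSO with substrate and 100% = DMSO lacking glucose-6-phosphate substrate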
Diaph ctr 10uM: counter-screen for P. falciparum G6PD inhibitors: diaphorase inhibitors, oxidizers; shares compounds with PfG6PD inh; diaphorase-coupled resazurin reduction, fluorescence, NADPH 10 uM; inhibition, % at 20 µM; actives 39% (n = 820);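 active = average inhibition reaching 50% or more with the compound at 20 µM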;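 also: resorufin red fluorescence formed as diaphorase reduces resazurin using NADPH; 0% = DMSO with enzyme and 100% = DMSO without enzyme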
Diaph ctr 30uM: inhibits diaphorase or oxidizes, flagging false PfG6PD hits; shares compounds with PfG6PD inh; Diaphorase/resazurin coupled assay, resorufin fluorescence, 30 uM NADPH; inhibition, % at 20 µM; actives 29% (n = 820); AID 504863;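 active = inhibition averaging 50% or more, tested at 20 µM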;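 also: 0% = DMSO with enzyme and 100% = DMSO wells lacking diaphorase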
* = called active by the depositor; / = no result shown.

SMILES	G6PDH CS	Diaphorase inh	PfG6PD inh	Diaph act CS	HKDC1 inh	Tb hexokinase	PfGluPho conf	others
Cc1cc(C)c2c(N)c(C(=O)N3CCCCCC3)sc2n1	0	6	70*	0.9	0	13	1
CC1CCC(C(C)C)C(OC(=O)Cn2c(-c3ccc(Br)cc3)[n+](C)c3ccccc32)C1 (stereo not given)	-12	1	-24	1	-5	29	/
COc1cnn(-c2ccc(C)cc2)c(=O)c1SCc1ccccc1	0	22	66*	0.8	-1	-13	3
CN(C(=O)c1cnc(N2CCN(c3ncccn3)CC2)c2ccccc12)c1ccc(Cl)cc1	6	17	98*	0.8	1	-10	35
CCc1cc2cc(C(=O)Nc3ccc(F)cc3)sc2s1	1	-5	6	1	-10	-7	/
O=C(O)c1[nH]c2ccccc2c1C(c1ccccc1)c1c(C(=O)O)[nH]c2ccccc12	/	/	-20	/	9	/	/
N#CC1=C2SCN(Cc3ccco3)CN2C(=O)CC1c1ccccc1F (stereo not given)	30	46	67*	0.5	2	-23	30
CC[n+]1c(C)sc2sc3ccccc3c21	/	/	/	/	/	5	/
COc1ccccc1-n1c(SCC(=O)N(C)C)nnc1-c1ccco1	/	/	-2	/	-1	/	/
C=CCc1c(C)nc(C)nc1N/N=C/c1ccccc1O	14	16	68*	0.8	-3	-26	5
O=C(Nc1nnc(S(=O)(=O)N2CCCCCC2)s1)c1ccccc1	/	/	33	/	7	/	/
CC1=CC2(C)C(C3C(C)=CC2(C)C(=O)C3(C)O)C(C)(O)C1=O (stereo not given)	/	/	-1	/	-1	/	/
CC(C)n1c(=S)[nH]c2c1c(=O)[nH]c(=O)n2C	3	23	67*	0.8	-4	10	33
O=C1C=C(Nc2ccccc2)c2ccccc2C1=O	48	22	12	0.8	25	-11	/
[O-]/[N+](=C/c1cccnc1)c1ccc(Br)cc1	4	14	105*	0.9	2	16	78*	Diaph ctr 10uM=68*;Diaph ctr 30uM=33
CNc1cccnc1C=NNC(N)=S	/	/	74*	/	-4	/	23
Cc1cc(C)nc(NC(N)=NCCc2ccccc2)n1	/	/	79*	/	-4	/	51*	Diaph ctr 10uM=49;Diaph ctr 30uM=48
COC(=O)CCC(=O)OC1(C)C(=O)C2=CN(CCc3c[nH]c4ccccc34)C(c3ccc(OC)cc3)=CC2=C(Br)C1=O (stereo not given)	/	/	53	/	28	/	/
CC1CCC2(CC1)NC(=O)N(CC(=O)Nc1ccc(N3CCCCC3)cc1)C2=O (stereo not given)	/	/	22	/	/	/	/
CCOc1ccc(-c2c(=O)n(O)c3ccccc3[n+]2[O-])cc1	/	/	61*	/	5	/	17
CCC1(CC)Cc2ccccc2C(N)=C1C#N	4	22	61*	0.8	2	0	49*	Diaph ctr 10uM=50*;Diaph ctr 30uM=36
NC(N)=N/N=C/c1ccccc1	-1	9	-14	0.9	11	-1	/
Cc1[nH]c2ccccc2c1CCO	6	12	-10	0.9	9	4	/
CCOC(=O)c1sc(N/N=C/c2ccccc2)nc1C	6	10	66*	0.9	-5	-11	23
COc1cc(NCCCn2ccc(NC(=O)OCc3ccccc3)nc2=O)cc(OC)c1OC	/	/	80*	/	18	/	74*	Diaph ctr 10uM=-4;Diaph ctr 30uM=5
SMILES	G6PDH CS	Diaphorase inh	PfG6PD inh	Diaph act CS	HKDC1 inh	Tb hexokinase	PfGluPho conf	others
COC(=O)c1ccc(NC(=O)C2CCN(C(=O)Nc3ccccc3)CC2)cc1	/	/	-4	/	2	/	/
Nc1ccccc1SCc1csc(-c2ccc(Cl)cc2)n1	/	/	60*	/	-1	-10	5
CN(C1CCCCC1)S(=O)(=O)c1ccc(=S)[nH]c1	/	/	61*	/	-4	/	17
CCOC(=O)N1CCN(c2ccc(S(=O)(=O)N3CCOCC3)cn2)CC1	/	/	-4	/	-4	/	/
CCN(CC(=O)Nc1ccccc1C(F)(F)F)C(=O)c1ccc2[nH]c3c(c2c1)CC(C)CC3 (stereo not given)	/	/	90*	/	0	/	37
CCOC(=O)c1sc(N)c(C(=O)Nc2ccccc2OC)c1C	0	10	66*	0.9	-14	-5	39
O=C(Cc1ccccc1F)Nc1cccc(S(=O)(=O)N2CCCCC2)c1	/	/	9	/	/	/	/
O=C1C=CC(=Nc2ccc3c(c2)Cc2cc(F)ccc2-3)O1	/	/	61*	/	-1	/	4
NNC(=O)Cn1nc2n(c1=O)-c1ccccc1SC2	/	/	-10	/	14	-2	/
COc1ccccc1/C=N/NC(=O)CCn1cnc2ccccc21	-7	10	32	0.9	-9	-15	/
COc1cccc(/C=N/NC(=O)c2c(C)nc3ccc(Br)cn23)c1O	-6	22	-15	0.8	-20	1	/
Cc1ccc(NC(=O)c2cc3ccccc3o2)cc1Cl	/	/	100*	/	1	/	18
Cc1c(N=C2NN=C(c3c[nH]c4ccccc34)CS2)c(=O)n(-c2ccccc2)n1C	/	/	32	/	2	-46	/
O=C(O)C(Cc1ccccc1)N1C(=O)C=CC1=O (stereo not given)	/	/	90*	/	/	/	85*	Diaph ctr 10uM=18;Diaph ctr 30uM=2
CCN(CC)S(=O)(=O)c1ccc(C(=O)Nn2cnnc2)cc1	/	/	-19	/	1	/	/
Cc1c(O)cc2c(c1O)C(=O)CC(c1ccccc1)O2 (stereo not given)	/	/	-10	/	3	-41	/
Cc1nc(SCC(=O)c2ccc(F)cc2)n[nH]1	16	10	63*	0.9	-4	1	-15
CCC(C)NC(=O)NC1C(NC(=O)NC(C)CC)N(C)C(=O)N1C (stereo not given)	-2	8	16	0.9	-2	3	/
O=C(CCCN1C(=O)/C(=C/c2ccco2)SC1=S)Nc1ccccc1C(=O)O	/	/	-9	/	8	7	/
O=C(CCc1cn(Cc2ccc(F)cc2)c2ccccc12)N1CCOCC1	/	/	11	/	0	/	/
CCCCNc1c(-c2cccc(-c3cc(C(C)=O)cs3)c2)nc2ccc(C)cn12	/	/	67*	/	0	/	13
